Sampled rows, rich in hits. Any-hit rate of the full collection: about 2.2%.
M5 antag: blocks acetylcholine activation of human M5 receptor; 360,000 tested, 0.59% active; P08912; inhibition, % at 3 µM; AID 624040; CHO-hM5 cells, Fluo-8 calcium fluorescence, ACh EC80;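 active = inhibition above a per-plate cutoff, the mean of that plate's test compounds plus 3 SD, cut at about 27% in these data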;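 note: 0% = acetylcholine EC80 with DMSO and 100% = DMSO without agonist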
Target sequence (P08912 whole entry, looked up): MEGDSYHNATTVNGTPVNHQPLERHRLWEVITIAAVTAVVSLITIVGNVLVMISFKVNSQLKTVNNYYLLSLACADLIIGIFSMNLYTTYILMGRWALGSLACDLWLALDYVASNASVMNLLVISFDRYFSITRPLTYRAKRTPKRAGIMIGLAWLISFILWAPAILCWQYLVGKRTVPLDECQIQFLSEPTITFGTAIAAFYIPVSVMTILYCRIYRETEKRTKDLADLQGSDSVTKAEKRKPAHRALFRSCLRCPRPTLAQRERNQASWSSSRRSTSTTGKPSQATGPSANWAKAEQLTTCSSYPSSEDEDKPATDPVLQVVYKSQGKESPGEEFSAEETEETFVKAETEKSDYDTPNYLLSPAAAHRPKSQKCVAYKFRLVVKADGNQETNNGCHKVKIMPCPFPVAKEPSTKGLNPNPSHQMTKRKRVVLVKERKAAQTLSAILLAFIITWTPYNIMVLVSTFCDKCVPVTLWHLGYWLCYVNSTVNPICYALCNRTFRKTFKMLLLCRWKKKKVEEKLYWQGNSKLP
CHRM1 antagonist: human CHRM1 antagonism. P11229. CHO-K1 hM1, Fluo-8 calcium fluorescence, ACh EC80 antagonist. inhibition, % at 3 µM. 360,000 tested, 1.3% active. AID 588852;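 active = percent inhibition above its own plate's cutoff, namely the mean of that plate's compound wells plus 3 SD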;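 note: peak over basal fluorescence ratio during 140 s after agonist addition; 0% = ACh EC80 plus DMSO and 100% = DMSO alone without agonist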
CHRM1 PAM: potentiates human M1 receptor response to acetylcholine. 360,000 tested, 0.088% active. CHO-K1 hM1, Fluo-8 calcium fluorescence, ACh EC20; 0% = ACh EC20, 100% = maximal ACh. AID 588819. P11229. activation, % at 3 µM; in the data active = activation above about 19%, passing the limit was not always enough
CHRM5 agonist: agonists of human muscarinic M5 receptor (CHRM5); P08912; CHO-K1 hM5 cells, Fluo-8 calcium fluorescence; 0% DMSO wells, 100% maximal acetylcholine response; activation, % at 3 µM; 360,000 tested, 0.19% active; AID 624037;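 active = activation above the run's mean over test compounds plus 3 SD, cut at about 23% in these data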;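 note: signal is peak over basal fluorescence ratio across the kinetic read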
CHRM1 agonist: agonists of human M1 muscarinic receptor. 360,000 tested, 0.33% active. activation, % at 3 µM. P11229. CHO-K1 hM1, Fluo-8 calcium fluorescence, agonist mode; 0% DMSO, 100% acetylcholine EC100;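 active = activation above the run's mean compound activation plus 3 SD, cut at about 16% in these data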;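 note: peak over basal fluorescence ratio within a 140 s kinetic read after compound addition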
CHRM5 PAM: potentiates acetylcholine response at human M5 receptor; CHO-K1 hM5, Fluo-8 calcium, ACh EC20 PAM; 0% = ACh EC20, 100% = ACh EC100; activation, % at 3 µM; 360,000 tested, 0.3% active; AID 624038;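 active = activation above the run cutoff, the mean activation of all test compounds plus 3 SD, cut at about 18% in these data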
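system = human M5 receptor in CHO-K1 cells | reagent = EC20 acetylcholine as agonist stimulus | compound dosing = single-point, 3 µM nominal | incubation = Fluo-8 loading 80 min at 37 °C plus 30 min room temperature | detection = Fluo-8 calcium dye fluorescence, kinetic read | benchmarks = low control EC20 acetylcholine (0%), high control EC100 acetylcholine (100%)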
The depositor's hits bear a star.

CCc1nc2ccc(C(=O)N(C)Cc3ccccc3)cn2c1N(C)CCCc1ccccc1 was read as M5 antag 13.3, CHRM1 antagonist 13.8, CHRM1 PAM -17.5, CHRM5 agonist -3.6, CHRM1 agonist -8.5 and CHRM5 PAM -14.3.
Cc1ccc2c(c1)nnn2C1CCN(CC(=O)N(c2ccccc2)c2ccccc2)CC1 was read as M5 antag 6.3, CHRM1 antagonist 33.5*, CHRM1 PAM -21.8, CHRM5 agonist -12.7, CHRM1 agonist -8.0 and CHRM5 PAM -7.3.
Screening CN1CCC(OC2c3ccccc3CCc3ccccc32)CC1 returned M5 antag 99.2*, CHRM1 antagonist 99.3*, CHRM1 PAM -29.7, CHRM5 agonist -2.4, CHRM1 agonist -6.0 and CHRM5 PAM -20.0.
CCC[C@@H](CN1CCC[C@H]1CN1C(N)=NC[C@@H]1Cc1ccccc1)N1C[C@@H]([C@H](C)CC)N(CCc2ccc(Cl)c(Cl)c2)C1=N was read as M5 antag -1.3, CHRM1 antagonist 36.3, CHRM1 PAM -30.4, CHRM5 agonist -7.7, CHRM1 agonist -10.4 and CHRM5 PAM -17.8.
O=C(Nc1ccn(CCCN2CCN(Cc3ccc(F)cc3)CC2)c(=O)n1)OCc1ccccc1 was read as M5 antag -1.4, CHRM1 antagonist 39.4*, CHRM1 PAM -25.9, CHRM5 agonist -1.3, CHRM1 agonist -9.8 and CHRM5 PAM -0.6.
Screening O=S(=O)(NC1CCCC1)c1ccc(S(=O)(=O)N2CCc3ccccc32)cc1 returned M5 antag 29.4*, CHRM1 antagonist 25.0, CHRM1 PAM -15.5, CHRM5 agonist 8.1, CHRM1 agonist -2.5 and CHRM5 PAM -14.7.
For Cc1ccc(-n2ncc3c(=O)n(CC#N)cnc32)cc1 the results were M5 antag -4.4, CHRM1 antagonist 8.4, CHRM1 PAM -4.4, CHRM5 agonist -1.2, CHRM1 agonist -4.2 and CHRM5 PAM 1.2.
Screening O=C(CCCN1C(=O)/C(=C\c2cccs2)SC1=S)Nc1ccc(C(=O)O)cc1 returned M5 antag -0.5, CHRM1 antagonist 0.3, CHRM1 PAM 14.9, CHRM5 agonist 0.8, CHRM1 agonist 9.2 and CHRM5 PAM 1.9.
Screening CC(C)/C=C1\CC/C(=C\c2ccc(N(C)C)cc2)C1=O returned M5 antag 21.6, CHRM1 antagonist 45.6*, CHRM1 PAM -11.9, CHRM5 agonist 21.9, CHRM1 agonist 51.8* and CHRM5 PAM -12.2.
For CCC(C)(C)n1nnnc1C(c1ccc(C)cc1)N(Cc1ccco1)Cc1cccs1 (stereo unspecified) the results were M5 antag -9.2, CHRM1 antagonist -28.9, CHRM1 PAM 0.8, CHRM5 agonist -6.7, CHRM1 agonist -3.1 and CHRM5 PAM 3.6.
For CC(C)(C)C(=O)c1sc2nc(-c3cccs3)cc(C(F)(F)F)c2c1N the results were M5 antag -8.6, CHRM1 antagonist -7.4, CHRM1 PAM 14.3, CHRM5 agonist 0.4, CHRM1 agonist -3.6 and CHRM5 PAM 6.2.
For O=C(Nc1cccc(Br)c1)c1ccc(Cl)c(S(=O)(=O)N2CCOCC2)c1 the results were M5 antag 8.7, CHRM1 antagonist 42.8*, CHRM1 PAM -27.7, CHRM5 agonist 9.6, CHRM1 agonist 1.3 and CHRM5 PAM -21.9.
For CCN1CCN(C(=O)c2ccc(Sc3ccccc3Cl)c([N+](=O)[O-])c2)CC1 the results were M5 antag 5.7, CHRM1 antagonist 21.0, CHRM1 PAM -25.8, CHRM5 agonist -5.2, CHRM1 agonist -9.7 and CHRM5 PAM -10.2.
Screening Cc1cc[n+](CC(=O)c2ccc(NC(=O)c3ccccc3)cc2)cc1 returned M5 antag -1.8, CHRM1 antagonist 31.9*, CHRM1 PAM -12.3, CHRM5 agonist -5.3, CHRM1 agonist -5.9 and CHRM5 PAM 2.6.
O=C(CN1CCCCC1)Nc1ccccc1NC(=O)CN1CCCCC1 was read as M5 antag 1.7, CHRM1 antagonist -8.1, CHRM1 PAM 8.5, CHRM5 agonist 0.9, CHRM1 agonist -5.1 and CHRM5 PAM 9.2.
